# ChEMBL document CHEMBL1137781, “Synthesis and preclinical evaluation of novel PET probes for P-glycoprotein function and expression” (J Med Chem, 2009)
# How the values were obtained:
# Lung = assay: Biodistribution in 15 mg/kg unlabeled 6,7-dimethoxy-2-(3-(5-methoxy-3,4-dihydronaphthalen-1(2H)-ylidene)propyl)-1,2,3,4-tetrahydroisoquinoline pretreated Wistar rat lung at 13+/-2 MBq, iv after 80 mins; format: ADME, organism-based; design: dose 15 mg/kg, route intravenous; details: in vivo
# How it was run: (§1)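 Male Wistar rats given saline or unlabeled compound via tail vein: 15 mg/kg, dissolved at 10 mg/mL in saline with 35% ethanol. [11C] tracer (8-15 MBq) then given via penile vein. After microPET scanning the anesthetized rats were killed. Tissues were excised and weighed, and blood was spun for plasma and cell fraction. γ counting with decay correction. Results as SUV (tissue MBq/g × body weight/injected dose).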
# Liver [1] = assay: Biodistribution in 15 mg/kg unlabeled 6,7-dimethoxy-2-(3-(5-methoxy-3,4-dihydronaphthalen-1(2H)-ylidene)propyl)-1,2,3,4-tetrahydroisoquinoline pretreated Wistar rat liver at 13+/-2 MBq, iv after 80 mins; format: ADME, organism-based; design: dose 15 mg/kg, route intravenous; details: in vivo; how it was run: as §1
# Plasma = assay: Biodistribution in Wistar rat plasma at 11+/-2 MBq, iv after 60 mins; format: ADME, organism-based; details: in vivo, 1 h
# How it was run: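 Male Wistar rats under isoflurane with a femoral arterial cannula; saline pretreatment via tail vein. Carbon-11 tracer (8–15 MBq, diluted in saline) injected into the penile vein during microPET. 14 arterial samples were drawn from 15 s to 60 min, plasma was separated by centrifugation, and radioactivity was gamma-counted. Results are given as SUV (tissue MBq/g × body weight/injected dose).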
# Colon = assay: Biodistribution in 15 mg/kg unlabeled 6,7-dimethoxy-2-(3-(5-methoxy-3,4-dihydronaphthalen-1(2H)-ylidene)propyl)-1,2,3,4-tetrahydroisoquinoline pretreated Wistar rat colon at 13+/-2 MBq, iv after 80 mins; format: ADME, organism-based; design: dose 15 mg/kg, route intravenous; details: in vivo; how it was run: as §1
# [2] = Biodistribution in Wistar rat trachea at 11+/-2 MBq, iv after 80 mins; format: ADME, organism-based; details: in vivo
# [3] = Biodistribution in Wistar rat amygdala at 11+/-2 MBq, iv after 80 mins; format: ADME, organism-based; details: in vivo
# Brain [4] = assay: Biodistribution in Wistar rat brain at 11+/-2 MBq, iv after 56 mins; format: ADME, organism-based; details: in vivo
# Spleen = assay: Biodistribution in Wistar rat spleen at 11+/-2 MBq, iv after 80 mins; format: ADME, organism-based; details: in vivo
# Bone = assay: Biodistribution in 15 mg/kg unlabeled 6,7-dimethoxy-2-(3-(5-methoxy-3,4-dihydronaphthalen-1(2H)-ylidene)propyl)-1,2,3,4-tetrahydroisoquinoline pretreated Wistar rat bone at 13+/-2 MBq, iv after 80 mins; format: ADME, organism-based, Bone element; design: dose 15 mg/kg, route intravenous; details: in vivo; how it was run: as §1
# Kidney = assay: Biodistribution in Wistar rat kidney at 11+/-2 MBq, iv after 80 mins; format: ADME, organism-based; details: in vivo
# How it was run: (§2)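 Male Wistar rats (12 h light/dark, chow ad libitum) were fitted with a femoral arterial cannula under isoflurane. They were pretreated via tail vein with saline, cyclosporin A (50 mg/kg), or nonradioactive tracer compound (15 mg/kg; 10 mg/mL in saline with 35% ethanol). The 11C tracer was then given via penile vein, followed by 76 min microPET. Animals were then terminated; excised tissues were weighed and gamma-counted with decay correction. Values are SUVs (tissue MBq/g × body weight g / injected MBq).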
# Pancreas = assay: Biodistribution in 15 mg/kg unlabeled 6,7-dimethoxy-2-(3-(5-methoxy-3,4-dihydronaphthalen-1(2H)-ylidene)propyl)-1,2,3,4-tetrahydroisoquinoline pretreated Wistar rat pancreas at 13+/-2 MBq, iv after 80 mins; format: ADME, organism-based; design: dose 15 mg/kg, route intravenous; details: in vivo; how it was run: as §1
# Heart = assay: Biodistribution in 15 mg/kg unlabeled 6,7-dimethoxy-2-(3-(5-methoxy-3,4-dihydronaphthalen-1(2H)-ylidene)propyl)-1,2,3,4-tetrahydroisoquinoline pretreated Wistar rat heart at 13+/-2 MBq, iv after 80 mins; format: ADME, organism-based; design: dose 15 mg/kg, route intravenous; details: in vivo; how it was run: as §1
# [5] = Biodistribution in 15 mg/kg unlabeled 6,7-dimethoxy-2-(3-(5-methoxy-3,4-dihydronaphthalen-1(2H)-ylidene)propyl)-1,2,3,4-tetrahydroisoquinoline pretreated Wistar rat amygdala at 13+/-2 MBq, iv after 80 mins; format: ADME, organism-based; design: dose 15 mg/kg, route intravenous; details: in vivo; how it was run: as §1
# [6] = Biodistribution in Wistar rat entorhinal cortex at 11+/-2 MBq, iv after 80 mins; format: ADME, organism-based; details: in vivo; how it was run: as §2
# [7] = Biodistribution in 15 mg/kg unlabeled 6,7-dimethoxy-2-(3-(5-methoxy-3,4-dihydronaphthalen-1(2H)-ylidene)propyl)-1,2,3,4-tetrahydroisoquinoline pretreated Wistar rat fat at 13+/-2 MBq, iv after 80 mins; format: ADME, organism-based, Adipose tissue; design: dose 15 mg/kg, route intravenous; details: in vivo; how it was run: as §1
# Muscle tissue = assay: Biodistribution in 15 mg/kg unlabeled 6,7-dimethoxy-2-(3-(5-methoxy-3,4-dihydronaphthalen-1(2H)-ylidene)propyl)-1,2,3,4-tetrahydroisoquinoline pretreated Wistar rat muscle at 13+/-2 MBq, iv after 80 mins; format: ADME, organism-based; design: dose 15 mg/kg, route intravenous; details: in vivo; how it was run: as §1
# Liver [8] = assay: Biodistribution in Wistar rat liver at 11+/-2 MBq, iv after 80 mins; format: ADME, organism-based; details: in vivo; how it was run: as §2
# Pons = assay: Biodistribution in 15 mg/kg unlabeled 6,7-dimethoxy-2-(3-(5-methoxy-3,4-dihydronaphthalen-1(2H)-ylidene)propyl)-1,2,3,4-tetrahydroisoquinoline pretreated Wistar rat pons at 13+/-2 MBq, iv after 80 mins; format: ADME, organism-based; design: dose 15 mg/kg, route intravenous; details: in vivo; how it was run: as §1
# Duodenum = assay: Biodistribution in 15 mg/kg unlabeled 6,7-dimethoxy-2-(3-(5-methoxy-3,4-dihydronaphthalen-1(2H)-ylidene)propyl)-1,2,3,4-tetrahydroisoquinoline pretreated Wistar rat duodenum at 13+/-2 MBq, iv after 80 mins; format: ADME, organism-based; design: dose 15 mg/kg, route intravenous; details: in vivo; how it was run: as §1
# Striatum = assay: Biodistribution in 15 mg/kg unlabeled 6,7-dimethoxy-2-(3-(5-methoxy-3,4-dihydronaphthalen-1(2H)-ylidene)propyl)-1,2,3,4-tetrahydroisoquinoline pretreated Wistar rat striatum at 13+/-2 MBq, iv after 80 mins; format: ADME, organism-based; design: dose 15 mg/kg, route intravenous; details: in vivo; how it was run: as §1
# [9] = Biodistribution in 15 mg/kg unlabeled 6,7-dimethoxy-2-(3-(5-methoxy-3,4-dihydronaphthalen-1(2H)-ylidene)propyl)-1,2,3,4-tetrahydroisoquinoline pretreated Wistar rat bulbus olfactorius at 13+/-2 MBq, iv after 80 mins; format: ADME, organism-based, Olfactory bulb; design: dose 15 mg/kg, route intravenous; details: in vivo; how it was run: as §1
# [10] = Biodistribution in 15 mg/kg unlabeled 6,7-dimethoxy-2-(3-(5-methoxy-3,4-dihydronaphthalen-1(2H)-ylidene)propyl)-1,2,3,4-tetrahydroisoquinoline pretreated Wistar rat trachea at 13+/-2 MBq, iv after 80 mins; format: ADME, organism-based; design: dose 15 mg/kg, route intravenous; details: in vivo; how it was run: as §1
# [11] = Biodistribution in Wistar rat cingulate cortex at 11+/-2 MBq, iv after 80 mins; format: ADME, organism-based; details: in vivo
# Brain [12] = assay: Biodistribution in 15 mg/kg unlabeled 6,7-dimethoxy-2-(3-(5-methoxy-3,4-dihydronaphthalen-1(2H)-ylidene)propyl)-1,2,3,4-tetrahydroisoquinoline pretreated Wistar rat brain at 13+/-2 MBq, iv after 56 mins; format: ADME, organism-based; design: dose 15 mg/kg, route intravenous; details: in vivo
# How it was run: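 Male Wistar rats given saline or unlabeled compound (15 mg/kg, 10 mg/mL in saline with 35% ethanol) via tail vein. [11C] tracer then given via penile vein. Dynamic microPET under anesthesia, with a 3D ROI drawn over the whole brain. SUV taken from the time-activity curve (frames 4×60 s, 3×120 s, 4×300 s, 3×600 s), assuming a density of 1 g/mL. Mean ± SEM.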
# Cerebellum = assay: Biodistribution in Wistar rat cerebellum at 11+/-2 MBq, iv after 80 mins; format: ADME, organism-based; details: in vivo
# [13] = Biodistribution in 15 mg/kg unlabeled 6,7-dimethoxy-2-(3-(5-methoxy-3,4-dihydronaphthalen-1(2H)-ylidene)propyl)-1,2,3,4-tetrahydroisoquinoline pretreated Wistar rat entorhinal cortex at 13+/-2 MBq, iv after 80 mins; format: ADME, organism-based; design: dose 15 mg/kg, route intravenous; details: in vivo; how it was run: as §1
# [14] = Biodistribution in 15 mg/kg unlabeled 6,7-dimethoxy-2-(3-(5-methoxy-3,4-dihydronaphthalen-1(2H)-ylidene)propyl)-1,2,3,4-tetrahydroisoquinoline pretreated Wistar rat frontal cortex at 13+/-2 MBq, iv after 80 mins; format: ADME, organism-based; design: dose 15 mg/kg, route intravenous; details: in vivo; how it was run: as §1
compound,measurement,setting,value
COc1cc2c(cc1OC)CN(CC/C=C1\CCCc3c(O[11CH3])cccc31)CC2,SUV,Lung,2.13
same,SUV,Liver [1],2.34
same,SUV,Plasma,0.49
same,SUV,Colon,0.74
same,SUV,[2],1.25
same,SUV,[3],0.65
same,SUV,Brain [4],0.88
same,SUV,Spleen,2.66
same,SUV,Bone,0.81
same,SUV,Kidney,1.53
same,SUV,Pancreas,2.73
same,SUV,Heart,0.68
same,SUV,[5],0.44
same,SUV,[6],0.55
same,SUV,[7],0.36
same,SUV,Muscle tissue,0.45
same,SUV,Liver [8],1.75
same,SUV,Pons,0.5
same,SUV,Duodenum,1.01
same,SUV,Striatum,0.4
same,SUV,[9],0.4
same,SUV,[10],0.82
same,SUV,[11],0.7
same,SUV,Brain [12],0.68
same,SUV,Cerebellum,0.79
same,SUV,[13],0.49
same,SUV,[14],0.37
